Results: ChEMBL document CHEMBL1141286, “Benzochromenones from the marine crinoid Comantheria rotula inhibit hypoxia-inducible factor-1 (HIF-1) in cell-based reporter assays and differentially suppress the growth of certain tumor cell lines” (J Nat Prod, 2007)
The source made the active and inactive calls. No cut-off for these calls is given here.

Key:
NCI-H226 = assay: Growth inhibition of human NCI-H226 cells; assay type: functional
[1] = DPPH radical scavenging activity relative to Trolox; assay type: functional; design: concentration or dose not given beside the values
Outline: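 Compounds were made up as DMSO stocks and diluted in isopropanol to a final 10 μM. Each was mixed with DPPH in isopropanol at 10 μM or 30 μM DPPH, and absorbance was read at 515 nm. Scavenging was calculated as [1 − OD515(compound)/OD515(control)] × 100, then expressed as a percentage of Trolox activity. One experiment was run in triplicate.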

U-251 = assay: Growth inhibition of human U251 cells; assay type: functional
SR = assay: Growth inhibition of human SR cells; assay type: functional
MDA-MB-231 = assay: Growth inhibition of human MDA-MB-231 cells; assay type: functional
MOLT-4 = assay: Growth inhibition of human MOLT4 cells; assay type: functional
SK-OV-3 = assay: Growth inhibition of human SK-OV3 cells; assay type: functional
EKVX = assay: Growth inhibition of human EKVX cells; assay type: functional
[2] = Inhibition of 1,10-phenanthroline-induced HIF1 activation in PC3 cells by TK-luciferase assay; assay type: cell-based; settings: Homo sapiens, PC-3
Outline: (§1)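 HIF-1 reporter (pHRE-TK-Luc) assays in transfected PC-3 or T47D cells; HIF-1 induced by hypoxia or by the hypoxia mimetic 1,10-phenanthroline (10 μM); compounds at half-log concentrations; luciferase activity measured; IC50 from experiments in triplicate.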

SK-MEL-5 = assay: Growth inhibition of human SK-MEL5 cells; assay type: functional
A549 = assay: Growth inhibition of human A549 cells; assay type: functional
UO-31 = assay: Growth inhibition of human UO31 cells; assay type: functional
NCI-H322M = assay: Growth inhibition of human NCI-H322M cells; assay type: functional
NCI-H460 = assay: Growth inhibition of human NCI-H460 cells; assay type: functional
A498 = assay: Growth inhibition of human A498 cells; assay type: functional
BT-549 = assay: Growth inhibition of human BT549 cells; assay type: functional
CAKI-1 = assay: Growth inhibition of human CAKI1 cells; assay type: functional
NCI/ADR-RES = assay: Growth inhibition of human NCI/ADR-RES cells; assay type: functional
LOX IMVI = assay: Growth inhibition of human LOXIMVI cells; assay type: functional
SF-539 = assay: Growth inhibition of human SF539 cells; assay type: functional
HCC 2998 = assay: Growth inhibition of human HCC2998 cells; assay type: functional
NCI-H522 = assay: Growth inhibition of human NCI-H522 cells; assay type: functional
HT-29 = assay: Growth inhibition of human HT29 cells; assay type: functional
T47D = assay: Inhibition of 1,10-phenanthroline-induced VEGF protein secretion in human T47D cells at 10 uM after 16 hrs by ELISA; assay type: functional, cell-based
Outline: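 T47D cells stimulated with 1,10-phenanthroline, compound at 10 μM; secreted VEGF in conditioned media by ELISA, normalized to cell-lysate protein.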

OVCAR-8 = assay: Growth inhibition of human OVACAR8 cells; assay type: functional
Malme-3M = assay: Growth inhibition of human MALME-3M cells; assay type: functional
[3] = Inhibition of 1,10-phenanthroline-induced HIF1 activation in T47D cells by TK-luciferase assay; assay type: cell-based; settings: Homo sapiens; outline: as §1
K562 = assay: Growth inhibition of human K562 cells; assay type: functional
HCT-116 = assay: Growth inhibition of human HCT116 cells; assay type: functional
HOP-62 = assay: Growth inhibition of human HOP62 cells; assay type: functional
Hs-578T = assay: Growth inhibition of human HS578T cells; assay type: functional
TK-10 = assay: Growth inhibition of human TK10 cells; assay type: functional
HL-60 = assay: Growth inhibition of human HL60 cells; assay type: functional
OVCAR-4 = assay: Growth inhibition of human OVACAR4 cells; assay type: functional
KM12 = assay: Growth inhibition of human KM12 cells; assay type: functional
RXF 393 = assay: Growth inhibition of human RXF393 cells; assay type: functional
SNB-19 = assay: Growth inhibition of human SNB19 cells; assay type: functional
M14 = assay: Growth inhibition of human M14 cells; assay type: functional
786-0 = assay: Growth inhibition of human 786-0 cells; assay type: functional
SF-268 = assay: Growth inhibition of human SF268 cells; assay type: functional
[4] = read-out: Log LC50 (the source's name) (converted)

CCCc1cc(=O)c2c(OC)c3c(OC)cc(O)c(Oc4c(O)cc(OC)c5c(OC)c6c(=O)cc(CCC)oc6cc45)c3cc2o1
GI50 (NCI-H226): 16.2 µM | CC50 (NCI-H226; [4]): 79.4 µM | TGI (NCI-H226; read-out: Log TGI (converted)): 35.5 µM | Activity [1]: 40% | GI50 (U-251): 4.68 µM | LC50 (U-251): 41.7 µM | TGI (U-251; read-out: Log TGI (converted)): 15.8 µM | GI50 (SR): 2.88 µM | CC50 (SR; [4]): 77.6 µM | TGI (SR; read-out: Log TGI (converted)): 7.08 µM | GI50 (MDA-MB-231): 6.31 µM | LC50 (MDA-MB-231): 53.7 µM | TGI (MDA-MB-231; read-out: Log TGI (converted)): 21.4 µM | GI50 (MOLT-4): 3.24 µM | CC50 (MOLT-4; [4]): 97.7 µM | TGI (MOLT-4; read-out: Log TGI (converted)): 11.5 µM | GI50 (SK-OV-3): 15.1 µM | LC50 (SK-OV-3): 53.7 µM | TGI (SK-OV-3; read-out: Log TGI (converted)): 28.2 µM | GI50 (EKVX): 4.37 µM | CC50 (EKVX; [4]): 44.7 µM | TGI (EKVX; read-out: Log TGI (converted)): 16.6 µM | IC50 [2]: 3.9 µM | GI50 (SK-MEL-5): 2.09 µM | LC50 (SK-MEL-5): 7.08 µM | TGI (SK-MEL-5; read-out: Log TGI (converted)): 3.8 µM | GI50 (A549): 11.2 µM | CC50 (A549; [4]): 72.4 µM | TGI (A549; read-out: Log TGI (converted)): 28.8 µM | GI50 (UO-31): 6.61 µM | LC50 (UO-31): 45.7 µM | TGI (UO-31; read-out: Log TGI (converted)): 19.5 µM | GI50 (NCI-H322M): 13.5 µM | CC50 (NCI-H322M; [4]): 55 µM | TGI (NCI-H322M; read-out: Log TGI (converted)): 27.5 µM | GI50 (NCI-H460): 10.7 µM | CC50 (NCI-H460; [4]): 89.1 µM | TGI (NCI-H460; read-out: Log TGI (converted)): 30.9 µM | GI50 (A498): 18.2 µM | LC50 (A498): 60.3 µM | TGI (A498; read-out: Log TGI (converted)): 33.1 µM | GI50 (BT-549): 3.09 µM | LC50 (BT-549): 34.7 µM | TGI (BT-549; read-out: Log TGI (converted)): 11.2 µM | GI50 (CAKI-1): 11 µM | LC50 (CAKI-1): 47.9 µM | TGI (CAKI-1; read-out: Log TGI (converted)): 22.9 µM | GI50 (NCI/ADR-RES): 6.76 µM | LC50 (concentration killing 50% of cells) (NCI/ADR-RES): 100 µM | TGI (NCI/ADR-RES; read-out: Log TGI (converted)): 67.6 µM | GI50 (LOX IMVI): 3.47 µM | LC50 (LOX IMVI): 41.7 µM | TGI (LOX IMVI; read-out: Log TGI (converted)): 11.5 µM | GI50 (SF-539): 11.2 µM | LC50 (SF-539): 50.1 µM | TGI (SF-539; read-out: Log TGI (converted)): 23.4 µM | GI50 (HCC 2998): 13.5 µM | CC50 (HCC 2998; [4]): 56.2 µM | TGI (HCC 2998; read-out: Log TGI (converted)): 27.5 µM | GI50 (NCI-H522): 6.61 µM | CC50 (NCI-H522; [4]): 60.3 µM | TGI (NCI-H522; read-out: Log TGI (converted)): 21.9 µM | GI50 (HT-29): 13.2 µM | CC50 (HT-29; [4]): 79.4 µM | TGI (HT-29; read-out: Log TGI (converted)): 32.4 µM | Activity (T47D): inactive | GI50 (OVCAR-8): 4.68 µM | LC50 (OVCAR-8): 100 µM | TGI (OVCAR-8; read-out: Log TGI (converted)): 53.7 µM | GI50 (Malme-3M): 7.41 µM | CC50 (Malme-3M; [4]): 49 µM | TGI (Malme-3M; read-out: Log TGI (converted)): 20.4 µM | IC50 [3]: 0.8 µM | GI50 (K562): 4.79 µM | CC50 (K562; [4]): 58.9 µM | TGI (K562; read-out: Log TGI (converted)): 14.8 µM | GI50 (HCT-116): 3.39 µM | CC50 (HCT-116; [4]): 34.7 µM | TGI (HCT-116; read-out: Log TGI (converted)): 11.5 µM | GI50 (HOP-62): 2.57 µM | CC50 (HOP-62; [4]): 28.2 µM | TGI (HOP-62; read-out: Log TGI (converted)): 8.13 µM | GI50 (Hs-578T): 5.89 µM | LC50 (Hs-578T): 100 µM | TGI (Hs-578T; read-out: Log TGI (converted)): 69.2 µM | GI50 (TK-10): 17 µM | LC50 (TK-10): 57.5 µM | TGI (TK-10; read-out: Log TGI (converted)): 31.6 µM | GI50 (HL-60): 3.89 µM | LC50 (HL-60): 79.4 µM | TGI (HL-60; read-out: Log TGI (converted)): 11.2 µM | GI50 (OVCAR-4): 2.57 µM | LC50 (OVCAR-4): 37.2 µM | TGI (OVCAR-4; read-out: Log TGI (converted)): 8.51 µM | GI50 (KM12): 13.8 µM | CC50 (KM12; [4]): 69.2 µM | TGI (KM12; read-out: Log TGI (converted)): 30.9 µM | GI50 (RXF 393): 1.62 µM | LC50 (RXF 393): 30.2 µM | TGI (RXF 393; read-out: Log TGI (converted)): 5.62 µM | GI50 (SNB-19): 15.8 µM | LC50 (SNB-19): 55 µM | TGI (SNB-19; read-out: Log TGI (converted)): 29.5 µM | GI50 (M14): 3.02 µM | LC50 (50% lethal concentration) (M14): 34.7 µM | TGI (M14; read-out: Log TGI (converted)): 11.5 µM | GI50 (786-0): 9.33 µM | LC50 (786-0): 49 µM | TGI (786-0; read-out: Log TGI (converted)): 21.9 µM | GI50 (SF-268): 12.6 µM | LC50 (SF-268): 66.1 µM | TGI (SF-268; read-out: Log TGI (converted)): 28.8 µM
